8 compounds from ChEMBL document CHEMBL1131094, “Classical/nonclassical hybrid cannabinoids: southern aliphatic chain-functionalized C-6beta methyl, ethyl, and propyl analogues” (J Med Chem, 1998) can be followed below.

One test addresses Cannabinoid receptor 1 (Rattus norvegicus, UniProt P20272). Nature of the test: Binding affinity to Cannabinoid receptor 1 from rat forebrain synaptosomal membranes was measured using [3H]CP-55940 as radioligand. Put shortly:
(§1)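 Filtration displacement assay: 40 µg membrane protein (rat forebrain synaptosomes for CB1, mouse spleen for CB2) incubated 1 h at 30 °C with 0.76 nM [3H]CP-55,940 and varied test concentrations. Nonspecific binding defined by 100 nM unlabeled CP-55,940. Specific binding normalized 0–100%, IC50 fitted with a four-variable equation (max 100, min 0), mean of ≥3 experiments in duplicate, then converted to Ki.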

Another test addresses Cannabinoid receptor 2 (Mus musculus, UniProt P47936). Nature of the test: Binding affinity to Cannabinoid receptor 2 from mouse spleen was measured using [3H]CP-55940 as radioligand. It is filed as tissue-based. Put shortly:
as §1

Chain of Cannabinoid receptor 2 (P47936 whole entry): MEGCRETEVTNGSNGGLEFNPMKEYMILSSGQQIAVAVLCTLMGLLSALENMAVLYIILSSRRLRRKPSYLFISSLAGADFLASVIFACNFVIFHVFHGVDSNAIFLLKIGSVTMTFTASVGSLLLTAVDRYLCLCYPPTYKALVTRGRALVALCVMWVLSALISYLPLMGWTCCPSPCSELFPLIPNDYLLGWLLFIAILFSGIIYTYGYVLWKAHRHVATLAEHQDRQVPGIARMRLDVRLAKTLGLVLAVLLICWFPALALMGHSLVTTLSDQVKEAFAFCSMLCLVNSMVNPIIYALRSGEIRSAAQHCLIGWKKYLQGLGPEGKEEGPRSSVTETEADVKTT
Chain of Cannabinoid receptor 1 (P20272 whole entry): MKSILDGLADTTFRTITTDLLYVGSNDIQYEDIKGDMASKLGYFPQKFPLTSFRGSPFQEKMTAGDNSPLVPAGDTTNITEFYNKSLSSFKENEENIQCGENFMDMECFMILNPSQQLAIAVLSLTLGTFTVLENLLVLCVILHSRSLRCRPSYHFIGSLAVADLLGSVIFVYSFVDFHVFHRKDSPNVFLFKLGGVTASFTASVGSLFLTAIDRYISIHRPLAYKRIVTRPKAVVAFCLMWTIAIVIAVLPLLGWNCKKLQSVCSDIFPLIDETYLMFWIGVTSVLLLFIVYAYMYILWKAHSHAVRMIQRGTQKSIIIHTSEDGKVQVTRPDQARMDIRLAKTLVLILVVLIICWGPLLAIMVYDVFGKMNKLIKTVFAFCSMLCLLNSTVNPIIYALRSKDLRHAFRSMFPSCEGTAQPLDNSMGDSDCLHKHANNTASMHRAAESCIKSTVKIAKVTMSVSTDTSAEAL

For the compound `CCCCCCC(C)(C)c1cc(O)c2c(c1)O[C@@](C)(CCCI)[C@@H]1CC[C@@H](CO)C[C@@H]21`, the inhibition constant Ki at Cannabinoid receptor 1 worked out at 2.2 nM; at Cannabinoid receptor 2, 4.3 nM.
Taken in the same sequence, the figures for `CCCCCCC(C)(C)c1cc(O)c2c(c1)O[C@@](C)(CCO)[C@@H]1CC[C@@H](CO)C[C@@H]21` were 2.8 nM and 2.3 nM.
Turning to `CCCCCCC(C)(C)c1cc(O)c2c(c1)O[C@@](C)(CCI)[C@@H]1CC[C@@H](CO)C[C@@H]21`, the Ki at Cannabinoid receptor 1 stood at 40.7 nM; on Cannabinoid receptor 2, 9.7 nM.
Taken in the same sequence, the figures for `CCCCCCC(C)(C)c1cc(O)c2c(c1)O[C@@](C)(CC)[C@@H]1CC[C@@H](CO)C[C@@H]21` were 11.1 nM and 21.5 nM.
Taken in the same sequence, the figures for `CCCCCCC(C)(C)c1cc(O)c2c(c1)O[C@@](C)(CO)[C@@H]1CC[C@@H](CO)C[C@@H]21` were 1.9 nM and 1.4 nM.
On to `CCCCCCC(C)(C)c1cc(O)c2c(c1)O[C@@](C)(CCCO)[C@@H]1CC[C@@H](CO)C[C@@H]21`, for which the inhibition constant Ki came to 2.2 nM on Cannabinoid receptor 1 and 3.4 nM on Cannabinoid receptor 2.
`CCCCCCC(C)(C)c1cc(O)c2c(c1)O[C@@](C)(CCC)[C@@H]1CC[C@@H](CO)C[C@@H]21`: the Ki at Cannabinoid receptor 1 came out at 14.4 nM; on Cannabinoid receptor 2 it was 38.9 nM.
For `CCCCCCC(C)(C)c1cc(O)c2c(c1)OC(C)(C)[C@@H]1CC[C@@H](CO)C[C@@H]21` the same measures were 2.3 nM and 2.3 nM.
